From ChEMBL document CHEMBL5247578, “Effective synthesis of benzimidazoles-imidazo[1,2-a]pyrazine conjugates: A comparative study of mono-and bis-benzimidazoles for antitumor activity” (Eur J Med Chem, 2019)

How the values were obtained:
Albumin = Albumin (Bos taurus, UniProt P02769); assay: Binding affinity to bovine serum albumin assessed as quenching constant by fluorescence spectroscopic method; conditions: cattle
Calf thymus DNA = assay: Binding affinity to calf thymus DNA assessed as binding constant by Benesi-Hildebrand equation based UV-vis spectrophotometric method; format: nucleic-acid assay; conditions: Bos taurus
786-0 = assay: Antiproliferative activity against human 786-0 cells assessed as cell growth at 0.00000001 M incubated for 48 hrs by SRB assay relative to control; format: functional; conditions: dose 10 nM, read-out: Activity
In short: (§1)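 NCI-60 five-dose screen over 10^-4–10^-8 M (10-fold dilutions). Cells grown in RPMI 1640 with 5% FBS and 2 mM L-glutamine, seeded at 5,000–40,000 cells/well and preincubated 24 h. Drug from DMSO stock, 48 h at 37 °C, 5% CO2. Adherent cells TCA-fixed and stained with 0.4% SRB; A515 read. Percent growth = (Ti−Tz)/(C−Tz)×100, or (Ti−Tz)/Tz×100 when Ti<Tz.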

SK-MEL-28 [1] = assay: Antiproliferative activity against human SK-MEL-28 cells assessed as cell growth at 0.00000001 M incubated for 48 hrs by SRB assay relative to control; format: functional; conditions: dose 10 nM, read-out: Activity
HOP-62 = assay: Antiproliferative activity against human HOP-62 cells assessed as cell growth at 0.00000001 M incubated for 48 hrs by SRB assay relative to control; format: functional; conditions: dose 10 nM, read-out: Activity
In short: (§2)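 NCI-60 five-dose screen (10^-4 to 10^-8 M). Cells grown in RPMI 1640 with 5% FBS and 2 mM L-glutamine, plated at 5,000-40,000 cells/well and preincubated 24 h. Drug given from DMSO stock, then 48 h at 37 °C, 5% CO2. For adherent lines, cells fixed with cold TCA, SRB-stained and read at 515 nm. Percent growth taken against time-zero and untreated control.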

HOP-92 = assay: Antiproliferative activity against human HOP-92 cells assessed as cell growth at 0.00000001 M incubated for 48 hrs by SRB assay relative to control; format: functional; conditions: dose 10 nM, read-out: Activity; in short: as §2
HT-29 [2] = assay: Antiproliferative activity against human HT-29 cells assessed as cell growth at 0.00000001 M incubated for 48 hrs by SRB assay relative to control; format: functional; conditions: dose 10 nM, read-out: Activity; in short: as §2
SNB-75 = assay: Antiproliferative activity against human SNB-75 cells assessed as cell growth at 0.00000001 M incubated for 48 hrs by SRB assay relative to control; format: functional; conditions: dose 10 nM, read-out: Activity
IGROV-1 = assay: Antiproliferative activity against human IGROV-1 cells assessed as cell growth inhibition by measuring lethal concentration incubated for 48 hrs by sulforhodamine B assay; format: functional; conditions: read-out: LC50 (the source's name)
SK-MEL-28 [3] = assay: Antiproliferative activity against human SK-MEL-28 cells assessed as cell growth inhibition by measuring lethal concentration incubated for 48 hrs by sulforhodamine B assay; format: functional; conditions: read-out: LC50 (the source's name)
SK-MEL-2 [4] = assay: Antiproliferative activity against human SK-MEL-2 cells assessed as cell growth inhibition by measuring lethal concentration incubated for 48 hrs by sulforhodamine B assay; format: functional; conditions: read-out: LC50 (the source's name)
M14 = assay: Antiproliferative activity against human M14 cells assessed as cell growth inhibition by measuring lethal concentration incubated for 48 hrs by sulforhodamine B assay; format: functional; conditions: read-out: LC50 (the source's name)
CCRF-CEM = assay: Antiproliferative activity against human CCRF-CEM cells assessed as cell growth inhibition by measuring lethal concentration incubated for 48 hrs by sulforhodamine B assay; format: functional; conditions: read-out: LC50 (the source's name)
BT-549 = assay: Growth inhibition against human BT-549 cells assessed as total growth inhibitory concentration incubated for 48 hrs by sulforhodamine B assay; format: functional
HCT-116 = assay: Growth inhibition against human HCT-116 cells assessed as total growth inhibitory concentration incubated for 48 hrs by sulforhodamine B assay; format: functional
NCI-H460 = assay: Growth inhibition against human NCI-H460 cells assessed as total growth inhibitory concentration incubated for 48 hrs by sulforhodamine B assay; format: functional
MDA-MB-468 = assay: Antiproliferative activity against human MDA-MB-468 cells assessed as cell growth at 0.00000001 M incubated for 48 hrs by SRB assay relative to control; format: functional; conditions: dose 10 nM, read-out: Activity
HL-60 = assay: Antiproliferative activity against human HL-60 cells assessed as cell growth at 0.0000001 M incubated for 48 hrs by SRB assay relative to control; format: functional; conditions: dose 100 nM, read-out: Activity; in short: as §2
HCT-15 [5] = assay: Antiproliferative activity against human HCT-15 cells assessed as cell growth at 0.000001 M incubated for 48 hrs by SRB assay relative to control; format: functional; conditions: read-out: Activity; in short: as §2
SW-620 = assay: Antiproliferative activity against human SW620 cells assessed as cell growth at 0.000001 M incubated for 48 hrs by SRB assay relative to control; format: functional; conditions: read-out: Activity
SNB-19 = assay: Antiproliferative activity against human SNB-19 cells assessed as cell growth at 0.000001 M incubated for 48 hrs by SRB assay relative to control; format: functional; conditions: read-out: Activity
U-251 = assay: Antiproliferative activity against human U-251 cells assessed as cell growth at 0.000001 M incubated for 48 hrs by SRB assay relative to control; format: functional; conditions: read-out: Activity
UACC-257 = assay: Antiproliferative activity against human UACC-257 cells assessed as cell growth at 0.000001 M incubated for 48 hrs by SRB assay relative to control; format: functional; conditions: read-out: Activity
NCI-H522 = assay: Antiproliferative activity against human NCI-H522 cells assessed as cell growth at 0.00001 M incubated for 48 hrs by SRB assay relative to control; format: functional; conditions: read-out: Activity
COLO 205 = assay: Antiproliferative activity against human COLO 205 cells assessed as cell growth at 0.00001 M incubated for 48 hrs by SRB assay relative to control; format: functional; conditions: read-out: Activity; in short: as §1
HT-29 [6] = assay: Antiproliferative activity against human HT-29 cells assessed as cell growth at 0.00001 M incubated for 48 hrs by SRB assay relative to control; format: functional; conditions: read-out: Activity; in short: as §2
HCT-15 [7] = assay: Antiproliferative activity against human HCT-15 cells assessed as cell growth at 0.0001 M incubated for 48 hrs by SRB assay relative to control; format: functional; conditions: read-out: Activity; in short: as §2
SK-MEL-2 [8] = assay: Antiproliferative activity against human SK-MEL-2 cells assessed as cell growth at 0.0001 M incubated for 48 hrs by SRB assay relative to control; format: functional; conditions: read-out: Activity
OVCAR-4 = assay: Antiproliferative activity against human OVCAR-4 cells assessed as cell growth at 0.0001 M incubated for 48 hrs by SRB assay relative to control; format: functional; conditions: read-out: Activity
CAKI-1 = assay: Antiproliferative activity against human CAKI-1 cells assessed as cell growth at 0.0001 M incubated for 48 hrs by SRB assay relative to control; format: functional; conditions: read-out: Activity; in short: as §1
MCF7 = assay: Antiproliferative activity against human MCF7 cells assessed as cell growth at 0.0001 M incubated for 48 hrs by SRB assay relative to control; format: functional; conditions: read-out: Activity
Hs-578T = assay: Antiproliferative activity against human Hs-578T cells assessed as cell growth at 0.0001 M incubated for 48 hrs by SRB assay relative to control; format: functional; conditions: read-out: Activity
In short: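 NCI-60 five-dose mode, 10^-4 to 10^-8 M in 10-fold steps. RPMI 1640, 5% FBS, 2 mM L-glutamine; 24 h preincubation, then 48 h drug exposure at 37 °C. Stocks in DMSO at 400× the top concentration, diluted in medium with gentamicin. TCA fixation, SRB staining, absorbance at 515 nm. Percent growth from time-zero (Tz), control (C) and test (Ti) readings.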

Chain of Albumin (P02769 whole entry): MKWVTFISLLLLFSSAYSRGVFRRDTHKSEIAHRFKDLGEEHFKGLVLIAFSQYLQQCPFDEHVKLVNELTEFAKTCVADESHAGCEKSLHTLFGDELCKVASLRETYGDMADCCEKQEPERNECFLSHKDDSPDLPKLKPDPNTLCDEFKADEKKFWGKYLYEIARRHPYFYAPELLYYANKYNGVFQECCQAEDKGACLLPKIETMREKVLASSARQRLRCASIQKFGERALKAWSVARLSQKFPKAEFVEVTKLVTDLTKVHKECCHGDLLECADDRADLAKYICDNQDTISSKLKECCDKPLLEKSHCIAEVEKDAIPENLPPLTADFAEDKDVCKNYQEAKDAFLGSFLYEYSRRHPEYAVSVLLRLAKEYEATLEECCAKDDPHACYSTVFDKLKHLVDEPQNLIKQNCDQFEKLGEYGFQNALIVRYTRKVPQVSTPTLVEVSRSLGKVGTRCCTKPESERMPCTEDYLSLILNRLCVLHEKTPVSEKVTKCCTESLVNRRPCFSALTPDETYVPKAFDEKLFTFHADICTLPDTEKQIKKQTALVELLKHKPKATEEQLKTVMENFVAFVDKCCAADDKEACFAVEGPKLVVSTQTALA

| Compound | Kq (Albumin) | Kb (Calf thymus DNA) | growth at 0.01 µM (786-0) | growth at 0.01 µM (SK-MEL-28 [1]) | growth at 0.01 µM (HOP-62) | growth at 0.01 µM (HOP-92) | growth at 0.01 µM (HT-29 [2]) | growth at 0.01 µM (SNB-75) | CC50 (IGROV-1) | CC50 (SK-MEL-28 [3]) | CC50 (SK-MEL-2 [4]) | CC50 (M14) | CC50 (CCRF-CEM) | TGI (BT-549) | TGI (HCT-116) | TGI (NCI-H460) | growth at 0.01 µM (MDA-MB-468) | growth at 0.1 µM (HL-60) | growth at 1 µM (HCT-15 [5]) | growth at 1 µM (SW-620) | also measured |
| --- | --- | --- | --- | --- | --- | --- | --- | --- | --- | --- | --- | --- | --- | --- | --- | --- | --- | --- | --- | --- | --- |
| COc1ccc(-c2cn3ccnc3c(-c3ccc4ncn(C5CCCCC5)c4c3)n2)cc1 | 1.16 10^13/M/sec | 3.34 10^4/M | 87% | 94% | 92% | 96% | 94% | 78% | > 100 µM | > 100 µM | > 100 µM | > 100 µM | > 100 µM | 3.91 µM | 4.06 µM | > 100 µM | 93% | 95% | 42% | 42% | growth at 1 µM (SNB-19): 45%; growth at 1 µM (U-251): 69%; growth at 1 µM (UACC-257): 69%; growth at 10 µM (NCI-H522): -7%; growth at 10 µM (COLO 205): 1%; growth at 10 µM (HT-29 [6]): -5%; growth at 100 µM (HCT-15 [7]): 13%; growth at 100 µM (SK-MEL-2 [8]): 3%; growth at 100 µM (OVCAR-4): 57%; growth at 100 µM (CAKI-1): 26%; growth at 100 µM (MCF7): 24%; growth at 100 µM (Hs-578T): -3% |
| c1ccc(Cn2cnc3ccc(-c4nc(-c5ccc6c(c5)ncn6C5CCCCC5)cn5ccnc45)cc32)cc1 | 1.14 10^13/M/sec | 3.18 10^4/M | 86% | 94% | 79% | 88% | 99% | 81% | > 100 µM | > 100 µM | > 100 µM | > 100 µM | > 100 µM | 2.68 µM | 2.63 µM | 5.66 µM | 100% | 113% | 65% | 108% | growth at 1 µM (SNB-19): 93%; growth at 1 µM (U-251): 83%; growth at 1 µM (UACC-257): 112%; growth at 10 µM (NCI-H522): -37%; growth at 10 µM (COLO 205): -61%; growth at 10 µM (HT-29 [6]): -48%; growth at 100 µM (HCT-15 [7]): 3%; growth at 100 µM (SK-MEL-2 [8]): -33%; growth at 100 µM (OVCAR-4): 14%; growth at 100 µM (CAKI-1): 23%; growth at 100 µM (MCF7): 8%; growth at 100 µM (Hs-578T): 12% |
